Results from different studies.
Compare with care: the assays were run in different laboratories.
G protein-coupled receptor 88: G protein-coupled receptor 88 (Homo sapiens, UniProt Q9GZN0)
CDK13: Cyclin-dependent kinase 13 (CDK13, Homo sapiens, UniProt Q14004)
Cnr2: Cannabinoid receptor 2 (Cnr2, Mus musculus, UniProt P47936)
PRKAA1: 5'-AMP-activated protein kinase catalytic subunit alpha-1 (PRKAA1, Homo sapiens, UniProt Q13131)
CTSL: Procathepsin L (CTSL, Homo sapiens, UniProt P07711)

Compound | target | assay | test system | setting | measurement | result
Cc1nc2c(=O)n(C)c(=O)nc-2n(C)n1 | Protein disulfide-isomerase (P4HB, Homo sapiens, UniProt P07237) | thermal stability, DSF |  | 1 µM | ΔTm | -1.43 °C
CC[C@@H](C)COc1ccc([C@@H](CO)C(=O)N[C@H](C)c2ccccc2)cc1 | G protein-coupled receptor 88 | cAMP, agonist, TR-FRET |  |  | Emax | 96%
COc1ncccc1-c1cnn2ccc(N3CCN(C(=O)OC(C)C)CC3)nc12 | CDK13 | binding, competition with immobilised ligand |  | 1 µM | remaining binding | 95%
CCOC(=O)[C@](CC)(CCC[S+]([O-])CCOCCOCCNC(=O)OC(C)(C)C)NC(=O)c1ccc(C2CC2)c(Cc2ccc(F)cc2)n1 (stereo partly drawn) | Cnr2 | cAMP, agonist |  |  | Emax | 79%
CCCC#Cc1ccc([C@@H](CO)C(=O)N[C@H](C)c2ccccc2)cc1 | G protein-coupled receptor 88 | cAMP, agonist, TR-FRET |  |  | Emax | 92%
Cc1nn(C)cc1-c1nc2c(N3CCN(Cc4ccc(Cl)cc4)CC3)c(Cl)cnc2[nH]1 | CDK13 | binding, competition with immobilised ligand |  | 1 µM | remaining binding | 77%
CCC[C@H](C)COc1ccc([C@@H](CO)C(=O)N[C@H](C)c2ccccc2)cc1 | G protein-coupled receptor 88 | cAMP, agonist, TR-FRET | CHO |  | Emax | 97%
Cn1cc(-c2cc(F)cc(N3CCn4c(cc5c4CCCC5)C3=O)c2CO)cc(Nc2ccc(N3CCN(C4COC4)CC3)cn2)c1=O | PRKAA1 | enzyme activity, inhibitor |  | 0.1 µM | inhibition | 0%
Nc1ncc(-c2nc(N3CCOCC3)nc(N3CCOCC3)n2)c(C(F)F)n1 | PRKAA1 | cell-free assay, competition with immobilised ligand |  | 10 µM | remaining binding | 91%
CCCc1ccc(-c2ccc([C@@H](CO)C(=O)N[C@H](C)c3ccccc3)cc2)cc1 | G protein-coupled receptor 88 | cAMP, agonist, TR-FRET |  |  | Emax | 96%
CC(C)C[C@H](NC(=O)[C@H]1O[C@@H]1C(=O)O)C(=O)NCCCCN=C(N)N | CTSL | enzyme activity, inhibitor |  | 500 pM | inhibition | 13%
Cn1cc(-c2cccc(N3CCc4c(sc5c4CC(C)(C)C5)C3=O)c2CO)cc(Nc2ccncn2)c1=O | Sphingosine kinase 2 (SPHK2, Homo sapiens, UniProt Q9NRA0) | enzyme activity, inhibitor |  | 1 µM | inhibition | -1%
CC[C@H](NC(=O)OCc1ccccc1)C(=O)N[C@H](C(=O)N[C@@H](CC(C)C)C(=O)N(C)N(C#N)CCC(N)=O)C(C)(C)C | CTSL | enzyme activity, inhibitor |  |  | kon | 17300 M⁻¹ s⁻¹
CCOC(=O)C(CC)(CCCSCCOCCOCCOCCOCCNC(=O)OC(C)(C)C)NC(=O)c1ccc(C2CC2)c(Cc2ccc(F)cc2)n1 (stereo not drawn) | Cnr2 | cAMP, agonist |  |  | Emax | 84%
C#Cc1n[nH]c2c(-c3cn([C@@H](C)c4ccccn4)c(=O)[nH]c3=O)cc(F)cc12 | Protein kinase C theta type (PRKCQ, Homo sapiens, UniProt Q04759) | enzyme activity, inhibitor |  | 0.1 µM | inhibition | 13.6%
